# Activity calls are given as the source filed them. The calls are words filed in the database; no cut-off is given here.
# Assays:
# [1] = Solubility in PBS buffer; assay type: physicochemical
# In short: (§1)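 Powder dissolved to saturation in pH 7.4 PBS (100 mM sodium phosphate, 150 mM NaCl), or in PBS with 10% Cdx, and shaken 24 h. After centrifugation, supernatant quantified by HPLC against a per-compound calibration line prepared from the DMSO stock.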
# [2] = biological target: T1, Stromal cell-derived factor 1 (Homo sapiens, UniProt P48061); test: Binding affinity to Texas Red-labelled CXCL12 (unknown origin) assessed as inhibition of CXCL12-Texas Red binding to EGFP-labeled human CXCR4 expressed in HEK293 cell membranes pre-incubated for 1 hr by FRET-based binding assay
# In short: (§2)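 HEK-293 cells stably expressing human EGFP-CXCR4, 10⁶ cells/ml in HEPES buffer pH 7.4 with 0.1% BSA, 21 °C. CXCL12-Texas Red (100 nM) was preincubated 1 h at room temperature with compound or DMSO, then added at t=150 s. FRET read as loss of EGFP emission at 510 nm (excitation 470 nm) up to equilibrium. Ki from dose-response curves.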
# [3] = Kinetic solubility in pH 7.4 HEPES-BSA buffer at 5 uM incubated for 24 hrs at 20 degC by HPLC method; assay type: physicochemical; conditions: read-out: Kinetic_solubility
# In short: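 Compound added from 10 mM DMSO stock to 5 μM in pH 7.4 HEPES-BSA buffer (1 g/L BSA), shaken 24 h at 20 °C. After centrifugation, supernatant concentration measured by HPLC against 5 and 10 μM standards.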
# [4] = Thermodynamic solubility in pH 7.4 PBS buffer incubated for 24 hrs at 22 degC by HPLC method; assay type: physicochemical; conditions: read-out: Therm_solubility; in short: as §1
# [5] = Thermodynamic solubility in pH 7.4 PBS/Cdx buffer incubated for 24 hrs at 22 degC by HPLC method; assay type: physicochemical; conditions: read-out: Therm_solubility; in short: as §1
# [6] = Chemical stability in pH 7.4 PBS buffer assessed as parent compound remaining at 10 uM incubated for 24 hrs by RP-HPLC method; assay type: physicochemical; conditions: read-out: Stability
# In short: (§3)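 Compound diluted from DMSO stock to 10 μM final (1% DMSO) in PBS pH 7.4, or in PBS with 10% w/w (2-hydroxypropyl)-β-cyclodextrin. Sampled at t0, 2, 4, 6 and 24 h and injected directly onto RP-HPLC. Percent remaining relative to t0 from peak area.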
# [7] = Chemical stability in pH 7.4 PBS/Cdx buffer assessed as parent compound remaining at 10 uM incubated for 24 hrs by RP-HPLC method; assay type: physicochemical; conditions: read-out: Stability; in short: as §3
# Mus musculus [8] = test: Inhibition of eosinophil infiltration in Balb/c mouse model of 8 day model of allergic eosinophilic airway inflammation at 300 nmol/kg dosed intranasally 2 hrs before ovalbumin challenge by hemocytometry; assay type: functional; conditions: inhaled or nasal
# In short: (§4)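 OVA/alum-sensitized Balb/c mice challenged intranasally with OVA on days 5–7. Compounds at 300 nmol/kg in 10% PBS/Cdx given intranasally 2 h before each challenge. BAL 24 h after the last challenge; eosinophils, neutrophils and lymphocytes counted by hemocytometer and differential cytospin; n=6/group.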
# Mus musculus [9] = test: Inhibition of macrophages infiltration in Balb/c mouse model of 8 day model of allergic eosinophilic airway inflammation at 300 nmol/kg dosed intranasally 2 hrs before ovalbumin challenge by hemocytometry; assay type: functional, organism-based
# Mus musculus [10] = test: Inhibition of lymphocytes infiltration in Balb/c mouse model of 8 day model of allergic eosinophilic airway inflammation at 300 nmol/kg dosed intranasally 2 hrs before ovalbumin challenge by hemocytometry; assay type: functional, organism-based; in short: as §4
# Mus musculus [11] = test: Inhibition of eosinophil infiltration in Balb/c mouse model of 8 day model of allergic eosinophilic airway inflammation dosed intranasally 2 hrs before ovalbumin challenge by hemocytometry; assay type: functional, organism-based
# In short: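 Same intranasal OVA model with dose-response treatment in PBS/Cdx 10% given 2 h before each challenge. Percent inhibition of BAL eosinophil recruitment; mean ± SEM, n=6/group.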
# Mus musculus [12] = test: Anti-inflammatory activity in Balb/c mouse model of hypereosinophilia assessed as inhibition of eosinophil infiltration at 350 umol/kg, ip dosed 2 hrs before allergen challenge; assay type: functional
# In short: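 Balb/c mice sensitized with OVA/alum i.p. and challenged intranasally with OVA on 3 consecutive days. Compounds given i.p. 2 h before each challenge: neutraligands 350 μmol/kg in PBS/CMC 1%, AMD3100 12.6 μmol/kg, dexamethasone 2.5 μmol/kg. BAL 24 h after the last challenge; absolute eosinophil counts; mean ± SEM, n=6/group.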
# Mus musculus [13] = test: Toxicity in Balb/c mouse model of hypereosinophilia assessed as reduction in body weight at 12.6 umol/kg, ip dosed daily 2 hrs before allergen challenge for 3 days and measured 24 hrs after last dose; assay type: organism-based; conditions: in vivo
# In short: (§5)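 Same OVA model with i.p. dosing 2 h before each of the three challenges: neutraligands 350 μmol/kg in PBS/CMC 1%, AMD3100 12.6 μmol/kg, dexamethasone 2.5 μmol/kg. Body and spleen weight loss recorded 24 h after three daily administrations; n=6/group.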
# Mus musculus [14] = test: Toxicity in Balb/c mouse model of hypereosinophilia assessed as reduction in spleen weight at 12.6 umol/kg, ip dosed daily 2 hrs before allergen challenge for 3 days and measured 24 hrs after last dose; assay type: organism-based; conditions: in vivo; in short: as §5
# Mus musculus [15] = test: Toxicity in Balb/c mouse model of hypereosinophilia assessed as reduction in body weight at 350 umol/kg, ip dosed daily 2 hrs before allergen challenge for 3 days and measured 24 hrs after last dose; assay type: organism-based; set-up: scale not given: the % may be the effect or the level left; conditions: in vivo; in short: as §5
# Mus musculus [16] = test: Toxicity in Balb/c mouse model of hypereosinophilia assessed as reduction in spleen weight at 350 umol/kg, ip dosed daily 2 hrs before allergen challenge for 3 days and measured 24 hrs after last dose; assay type: organism-based; set-up: scale not given: the % may be the effect or the level left; conditions: in vivo; in short: as §5
# Mus musculus [17] = test: Toxicity in Balb/c mouse model of hypereosinophilia assessed as reduction in body weight at 350 umol/kg, ip dosed daily 2 hrs before allergen challenge for 10 days and measured 24 hrs after last dose; assay type: organism-based; conditions: in vivo
# In short: (§6)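 Mice given 10 daily administrations at 350 μmol/kg. Monitored for weight loss and for signs of toxicity, including prostration and bristly hair.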
# Mus musculus [18] = test: Toxicity in Balb/c mouse model of hypereosinophilia assessed as toxic signs at 350 umol/kg, ip dosed daily 2 hrs before allergen challenge for 10 days and measured 24 hrs after last dose; assay type: organism-based; conditions: in vivo; in short: as §6
# Mus musculus [19] = test: Toxicity in Balb/c mouse model of hypereosinophilia assessed as prostration at 350 umol/kg, ip dosed daily 2 hrs before allergen challenge for 10 days and measured 24 hrs after last dose; assay type: organism-based; conditions: in vivo; in short: as §6
# Mus musculus [20] = test: Toxicity in Balb/c mouse model of hypereosinophilia assessed as induction of bristly hair at 350 umol/kg, ip dosed daily 2 hrs before allergen challenge for 10 days and measured 24 hrs after last dose; assay type: organism-based; conditions: in vivo; in short: as §6
# Mus musculus [21] = test: Toxicity in Balb/c mouse model of hypereosinophilia assessed as induction of liver lesions at 350 umol/kg, ip dosed daily 2 hrs before allergen challenge for […] and measured 24 hrs after last dose by Gomori's trichrome staining based histological analysis; assay type: organism-based; conditions: in vivo
# Mus musculus [22] = test: Toxicity in Balb/c mouse model of hypereosinophilia assessed as induction of spleen lesions at 350 umol/kg, ip dosed daily 2 hrs before allergen challenge for […] and measured 24 hrs after last dose by Gomori's trichrome staining based histological analysis; assay type: organism-based; conditions: in vivo
# Mus musculus [23] = test: Toxicity in Balb/c mouse model of hypereosinophilia assessed as induction of heart lesions at 350 umol/kg, ip dosed daily 2 hrs before allergen challenge for […] and measured 24 hrs after last dose by Gomori's trichrome staining based histological analysis; assay type: organism-based; conditions: in vivo
# Mus musculus [24] = test: Toxicity in Balb/c mouse model of hypereosinophilia assessed as induction of kidney lesions at 350 umol/kg, ip dosed daily 2 hrs before allergen challenge for […] and measured 24 hrs after last dose by Gomori's trichrome staining based histological analysis; assay type: organism-based; conditions: in vivo
# [25] = biological target: T1, Stromal cell-derived factor 1; test: Binding affinity to Texas Red-labelled CXCL12 (unknown origin) assessed as inhibition of CXCL12-Texas Red binding to EGFP-labeled human CXCR4 expressed in HEK293 cell membranes at 10 uM pre-incubated for 1 hr by FRET-based binding assay
# In short: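 FRET binding assay in EGFP-CXCR4 HEK-293 cells. Compound at 10 μM preincubated with CXCL12 before addition to the cells; binding read as EGFP emission at 510 nm after CXCL12-Texas Red addition. T134 (20 μM) used as control.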
# [26] = biological target: T1, Stromal cell-derived factor 1; test: Binding affinity to Texas Red-labelled CXCL12 (unknown origin) assessed as inhibition of CXCL12-Texas Red binding to EGFP-labeled human CXCR4 expressed in HEK293 cell membranes at 30 uM pre-incubated for 1 hr by FRET-based binding assay; in short: as §2
# [27] = biological target: T1, Stromal cell-derived factor 1; test: Binding affinity to Texas Red-labelled CXCL12 (unknown origin) assessed as inhibition of CXCL12-Texas Red binding to EGFP-labeled human CXCR4 expressed in HEK293 cell membranes at 0.3 uM pre-incubated for 1 hr by FRET-based binding assay; in short: as §2
# [28] = biological target: T1, Stromal cell-derived factor 1; test: Binding affinity to CXCL12 (unknown origin) assessed as changes in tryptophan fluorescence intensity
# In short: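 Intrinsic Trp fluorescence of CXCL12 (2 μM in Hepes buffer), excitation 285 nm, emission 340 nm, titrated with increasing compound. Kd obtained by fitting a 1:1 binding quadratic model with chemokine fixed at 2 μM. Mean ± SD of three independent experiments.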
# [29] = biological target: T1, Stromal cell-derived factor 1; test: Binding affinity to Texas Red-labelled CXCL12 (unknown origin) assessed as inhibition of CXCL12-Texas Red binding to EGFP-labeled human CXCR4 expressed in HEK293 cell membranes at 300 uM pre-incubated for 1 hr by FRET-based binding assay; in short: as §2
# T1 sequence (P48061 whole entry): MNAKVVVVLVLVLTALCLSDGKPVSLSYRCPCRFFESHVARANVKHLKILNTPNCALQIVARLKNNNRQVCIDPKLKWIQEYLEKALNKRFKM
structure (smiles),measurement,setting,value
COc1cc(/C=C/C(=O)c2ccc(Cl)cc2)ccc1O,solubility,[1],9 µM
same,Ki,[2]; hek293,53 nM
same,"solubility kinetic at 24 h, 5 µM",[3],> 5 µM
same,solubility thermodynamic at 24 h,[4],9 µM
same,solubility thermodynamic at 24 h,[5],> 300 µM
same,"remaining at 24 h, 10 µM",[6],100%
same,"remaining at 24 h, 10 µM",[7],100%
same,inhibition in vivo at 0.3 µmol/kg,Mus musculus [8],47%
same,inhibition,Mus musculus [9],inactive
same,inhibition,Mus musculus [10],inactive
same,IC50,Mus musculus [11],> 500 nmol/kg
same,inhibition in vivo at 350 µmol/kg,Mus musculus [12],54%
same,Activity,Mus musculus [13],Non-Toxic
same,Activity,Mus musculus [14],Non-Toxic
same,Activity,Mus musculus [15],0%
same,Activity,Mus musculus [16],0%
same,Activity,Mus musculus [17],Non-Toxic
same,Activity,Mus musculus [18],Non-Toxic
same,Activity,Mus musculus [19],Non-Toxic
same,Activity,Mus musculus [20],Non-Toxic
same,Activity,Mus musculus [21],Non-Toxic
same,Activity,Mus musculus [22],Non-Toxic
same,Activity,Mus musculus [23],Non-Toxic
same,Activity,Mus musculus [24],Non-Toxic
COc1cc(/C=C/C(=O)c2ccccc2)ccc1O,Ki,[2],> 10000 nM
same,inhibition,[25],inactive
same,"solubility kinetic at 24 h, 5 µM",[3],> 5 µM
COc1cc(/C=C/C(=O)c2ccc(S(=O)(=O)O)cc2)ccc1O,inhibition,[26],6%
same,"solubility kinetic at 24 h, 5 µM",[3],> 5 µM
COc1cc(/C=C2\CCc3cc(Cl)ccc3C2=O)ccc1O,inhibition,[25],70%
same,"solubility kinetic at 24 h, 5 µM",[3],> 5 µM
COc1cc(-c2cc(-c3ccc(Cl)cc3)nc(-c3ccccc3)n2)ccc1O,"solubility kinetic at 24 h, 5 µM",[3],0.53 µM
same,inhibition,[27],20%
O=c1nc(-c2ccc(Cl)cc2)cc(-c2ccc(O)cc2)[nH]1,inhibition,Mus musculus [10],inactive
same,Activity,[28],inactive
same,inhibition,[29],< 5%
COc1cc(/C=C/C(=O)c2ccc([N+](=O)[O-])cc2)ccc1O,inhibition,[26],30%
same,"solubility kinetic at 24 h, 5 µM",[3],> 5 µM
